Bioassay records as filed in PubChem BioAssay.
Sampled rows, rich in hits. Any-hit rate of the full collection: about 3.7%.
MDM2 E3 inh – Mdm2 E3 ligase (human) inhibition. Q00987. cell-based MDM2 ubiquitination luciferase reporter, 2 h; 0 = plate control, 100 = twice control, blank-subtracted. signal enhancement, % at 5 µM. hit rate 0.11% among 210,000. AID 1230;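 active = signal enhancement of 30% or more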;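 note: luminescence tracks abundance of the self-degrading MDM2-luciferase fusion protein; higher signal means inhibition of MDM2 E3 ligase activity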
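Test system: mammalian cells stably expressing self-ubiquitinating, self-degrading MDM2 E3–luciferase fusion; Amount: 2000 cells in each well; Medium: DMEM; Schedule: 4 h settle plus 2 h compound, 37 °C; Technique: SteadyLite luciferase luminescence after 15 min room-temperature reagent incubation; Benchmarks: plate control and blank wells.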
Cl transport mod – modulates chloride dependent transport by human KCC2 | Q9H2X9 | KCC2 cells, thallium flux FluoZin-2 fluorescence | B-score of Tl+ flux slope (higher = more flux/activation; lower = inhibition) at 10 µM | hit rate 2.2% among 190,000;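 active = thallium flux slope and its plate-corrected score both differing from the plate sample mean at a set confidence after two filtering rounds, in either direction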;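 note: slope of fluorescence scaled to starting intensity during 10 to 20 s after thallium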
m-calpain inh – calpain II (pig) inhibition; purified calpain II, fluorogenic peptide substrate, 30 min; inhibition, % at 16 µM; hit rate 0.37% among 220,000; AID 1236;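 active = inhibition above about 50%, limit read from the data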
Arbovirus anti – arbovirus infection inhibition; AID 1251; arbovirus infection cell-based antiviral screen; inhibition, % at 10 µM; hit rate 0.37% among 200,000; in the data active = inhibition above about 30%
PKD1 kinase inh – blocks activity of human protein kinase D1. AID 797. PKD1 kinase fluorescence polarization assay. Q15139. inhibition, % (concentration not given with the values). hit rate 0.056% among 200,000; in the data active = inhibition above about 50%
Target sequence (Q15139 whole entry, looked up): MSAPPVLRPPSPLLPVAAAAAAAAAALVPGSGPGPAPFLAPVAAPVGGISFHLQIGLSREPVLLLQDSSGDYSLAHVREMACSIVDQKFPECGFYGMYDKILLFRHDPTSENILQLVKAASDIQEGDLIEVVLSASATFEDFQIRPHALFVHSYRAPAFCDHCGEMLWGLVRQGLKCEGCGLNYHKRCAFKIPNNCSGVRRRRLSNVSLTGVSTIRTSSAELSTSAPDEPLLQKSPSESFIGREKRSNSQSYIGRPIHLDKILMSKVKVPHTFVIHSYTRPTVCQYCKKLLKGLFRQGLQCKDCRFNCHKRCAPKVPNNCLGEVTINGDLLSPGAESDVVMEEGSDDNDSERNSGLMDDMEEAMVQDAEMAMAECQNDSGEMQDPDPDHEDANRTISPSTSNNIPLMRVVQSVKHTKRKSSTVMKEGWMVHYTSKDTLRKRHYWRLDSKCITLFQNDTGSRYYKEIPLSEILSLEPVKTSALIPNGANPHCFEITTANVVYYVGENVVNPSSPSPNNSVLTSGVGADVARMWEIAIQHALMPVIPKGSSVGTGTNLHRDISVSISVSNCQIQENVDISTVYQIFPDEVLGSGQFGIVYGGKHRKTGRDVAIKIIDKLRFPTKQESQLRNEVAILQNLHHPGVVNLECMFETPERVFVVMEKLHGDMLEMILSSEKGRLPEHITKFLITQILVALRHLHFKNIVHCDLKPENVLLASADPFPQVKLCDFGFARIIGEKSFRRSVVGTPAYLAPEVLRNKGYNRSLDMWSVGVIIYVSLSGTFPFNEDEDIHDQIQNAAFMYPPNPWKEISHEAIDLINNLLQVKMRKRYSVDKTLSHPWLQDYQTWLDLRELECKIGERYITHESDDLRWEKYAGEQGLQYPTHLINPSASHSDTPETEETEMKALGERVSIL
ROMK primary – modulates human ROMK potassium channel activity; P48048; Tet-inducible ROMK, thallium flux fluorescence; actives lie on both sides; B-score at 10 µM; hit rate 2% among 130,000;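 active = signal ratio slope over the read window, or its plate-corrected B-score, at least 3 SD from the plate mean, either direction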;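 note: B-score of the F/F0 ratio slope over 7 to 12 s after thallium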
KCC2 secondary – confirmation of human KCC2 transport modulators. normalised thallium flux (F/F0 slope) at 10 µM. hit rate 15% among 3,700. shares compounds with Cl transport mod. HEK293-KCC2, thallium flux, FluoZin2 fluorescence; hits give high values. AID 1713;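 active = thallium flux slope above the same plate's solvent-only control mean plus 3 SD; inconclusive = the two replicate wells disagree; inactive = no significant difference from solvent-only control wells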
KCC2 bumet counter – thallium flux despite bumetanide block in KCC2 cells, secondary assay 3 | normalized thallium flux at 10 µM | AID 1714 | hit rate 49% among 3,700 | shares compounds with Cl transport mod | HEK293-KCC2 + bumetanide/ouabain, thallium flux FluoZin2; hits give high values;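 active = thallium entry rate above the same plate's blocked-transporter control wells by more than 3 SD; inconclusive = the two repeat wells disagree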;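 note: raw slope of fluorescence over initial fluorescence between 10 and 20 s after thallium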
KCC2 secondary2 – KCC2 (human) modulation, second secondary assay | hit rate 23% among 3,700 | HEK293-KCC2, thallium flux FluoZin2 fluorescence; actives lie on both sides; F/F0 rise rate, 10–20 s post-thallium | shares compounds with Cl transport mod | normalized thallium flux at 10 µM;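 active = thallium flux slope more than 3 SD above or below the plate's solvent-only control mean, mostly below; inconclusive = the two repeat wells disagreed; inactive = no significant shift from solvent-only controls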
HEK293 Tl flux – counter-screen for KCC2 modulators: effect in parental HEK293 cells; shares compounds with Cl transport mod; thallium flux FluoZin2, ouabain; baseline-ratio fluorescence slope, 10–20 s after thallium; thallium flux rate (normalised fluorescence) at 10 µM; hit rate 46% among 3,700;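 active = thallium flux rate significantly above the same plate's solvent-only control wells, beyond their mean plus 3 SD; inconclusive = the two replicate wells gave conflicting results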
KCC2 retest ouab – confirmation of human KCC2 modulators with ouabain | HEK293-KCC2, thallium flux FluoZin2 fluorescence; bidirectional: low = inhibitor, high = activator | AID 1717 | shares compounds with Cl transport mod | raw Tl+ flux slope (below DMSO = inhibition, above = activation) at 10 µM | hit rate 48% among 3,700;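 active = thallium flux slope beyond 3 SD from same-plate DMSO control mean in most replicates, usually higher, sometimes lower; inconclusive = repeat tests gave conflicting results; inactive = no significant difference from controls in most replicates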;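 note: slope of initial-normalized fluorescence between seconds 10 and 20 after thallium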
HEK293 Tl flux2 – counter-screen for KCC2 modulators: effect in parental HEK293 cells. shares compounds with Cl transport mod. thallium flux FluoZin-2 fluorescence slope. thallium flux slope at 10 µM. hit rate 33% among 3,700. AID 1718;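 active = thallium flux slope above the same plate's solvent-control mean plus 3 SD in both duplicate wells; inconclusive = duplicate wells that disagreed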;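 note: run without ouabain in cells lacking the KCC2 cotransporter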
Large screens that a line does not name were inactive (follow-up assays come after a bar, where shown).

CCCc1cc(C(=O)Nc2ccc(F)cc2F)no1	none (no result: ROMK primary)
Cc1cc(/C=C2\SC(=S)NC2=O)cc(C)c1O	Cl transport mod 7.6 (no result: Arbovirus anti, PKD1 kinase inh, ROMK primary) | KCC2 secondary inactive | KCC2 bumet counter 0.036 | KCC2 secondary2 inactive | HEK293 Tl flux 0.02 | KCC2 retest ouab 0.027 | HEK293 Tl flux2 0.02
Cc1cc2ccccn2c1C(=S)NC(=O)c1ccccc1	Cl transport mod 65.5 | KCC2 secondary 0.02 | KCC2 bumet counter 0.144 | KCC2 secondary2 0.101 | HEK293 Tl flux 0.12 | KCC2 retest ouab 0.121 | HEK293 Tl flux2 0.105
COc1ccc(NC(=O)CSc2nnc(CNc3ccc(F)cc3)o2)c(OC)c1	Cl transport mod -4.1 (no result: ROMK primary) | KCC2 secondary inactive | KCC2 bumet counter inactive | KCC2 secondary2 inactive | HEK293 Tl flux inactive | KCC2 retest ouab inconclusive | HEK293 Tl flux2 inactive
CCOC(=O)c1ccc(NC(=S)NCCc2ccccc2F)cc1	none
CC(C)N(C(=O)C(F)(F)F)C(C(=O)NC1CCCCC1)c1ccncc1 (stereo unspecified)	none (no result: ROMK primary)
NC(=O)CCN(Cc1ccccc1)S(=O)(=O)c1ccccc1	none (no result: MDM2 E3 inh)
O=C(CSc1nnc(CNc2ccc(F)cc2)o1)c1ccccc1	Cl transport mod -3.82 | KCC2 secondary inactive | KCC2 bumet counter inactive | KCC2 secondary2 inactive | HEK293 Tl flux inactive | KCC2 retest ouab inactive | HEK293 Tl flux2 inactive
Oc1c(C=Nc2ccccc2)sc2ccccc12	Cl transport mod 2.78 | KCC2 secondary inactive | KCC2 bumet counter inactive | KCC2 secondary2 inactive | HEK293 Tl flux inactive | KCC2 retest ouab inconclusive | HEK293 Tl flux2 inactive
Cc1cc(C)n(-c2nc3sc4c(c3c(=O)[nH]2)CCCC4)n1	Cl transport mod 42 | KCC2 secondary inactive | KCC2 bumet counter 0.1 | KCC2 secondary2 0.098 | HEK293 Tl flux 0.1 | KCC2 retest ouab 0.089 | HEK293 Tl flux2 0.069
O=C(NCC1CCCN(C(=O)CN2CCCCC2)C1)c1ccccc1Cl (stereo unspecified)	none (no result: Arbovirus anti, PKD1 kinase inh, ROMK primary)
COc1ccc(NC(=O)c2ccc(Br)o2)cc1	none (no result: MDM2 E3 inh)
O=C(CN1N=C(c2ccccc2)CCC1=O)NCCN1CCc2ccccc2C1	none (no result: MDM2 E3 inh)
COc1ccc(NC(=O)NCCCN2CCCCC2C)cc1 (stereo unspecified)	none (no result: Cl transport mod) | KCC2 secondary inactive | KCC2 bumet counter inactive | KCC2 secondary2 inactive | HEK293 Tl flux inactive | KCC2 retest ouab inactive | HEK293 Tl flux2 inactive
O=C(c1ccc(S(=O)(=O)c2cccc(Cl)c2)c([N+](=O)[O-])c1)N1CCN(c2ccccn2)CC1	Cl transport mod -4.97 | KCC2 secondary inactive | KCC2 bumet counter inactive | KCC2 secondary2 0.0221 | HEK293 Tl flux inactive | KCC2 retest ouab inconclusive | HEK293 Tl flux2 inactive
C/C(Cl)=C\Cn1c(O)c(N=NC(N)=S)c2ccccc21	Cl transport mod 42 | KCC2 secondary inconclusive | KCC2 bumet counter 0.06 | KCC2 secondary2 0.062 | HEK293 Tl flux 0.047 | KCC2 retest ouab 0.058 | HEK293 Tl flux2 0.045
Cc1ccc(N2CC(C(=O)N3CCc4ccccc4C3)CC2=O)cc1 (stereo unspecified)	none (no result: Cl transport mod, ROMK primary) | KCC2 secondary inactive | KCC2 bumet counter inactive | KCC2 secondary2 inactive | HEK293 Tl flux inactive | KCC2 retest ouab inactive | HEK293 Tl flux2 inactive
